In the library only some 1.8% were active in any assay of this set; here they are far more common.
SIAE inh: human SIAE inhibitors, primary screen, biochemical, fluorescence polarization, FP-Rh probe, 1536-well HTS. Sialate O-acetylesterase (Homo sapiens), Q9HAT2. SIAE FP-Rh probe binding. inhibition, % at 9.66 µM. actives 0.69% (n = 370,000). AID 1053197, 2014;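 active = inhibition above a cutoff: mean of compounds within the control limits plus 3 SD of those, cut at about 17% in these data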;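 also: 0% = plate median of compound wells and 100% = probe without SIAE protein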
Target sequence (Q9HAT2 whole entry, looked up): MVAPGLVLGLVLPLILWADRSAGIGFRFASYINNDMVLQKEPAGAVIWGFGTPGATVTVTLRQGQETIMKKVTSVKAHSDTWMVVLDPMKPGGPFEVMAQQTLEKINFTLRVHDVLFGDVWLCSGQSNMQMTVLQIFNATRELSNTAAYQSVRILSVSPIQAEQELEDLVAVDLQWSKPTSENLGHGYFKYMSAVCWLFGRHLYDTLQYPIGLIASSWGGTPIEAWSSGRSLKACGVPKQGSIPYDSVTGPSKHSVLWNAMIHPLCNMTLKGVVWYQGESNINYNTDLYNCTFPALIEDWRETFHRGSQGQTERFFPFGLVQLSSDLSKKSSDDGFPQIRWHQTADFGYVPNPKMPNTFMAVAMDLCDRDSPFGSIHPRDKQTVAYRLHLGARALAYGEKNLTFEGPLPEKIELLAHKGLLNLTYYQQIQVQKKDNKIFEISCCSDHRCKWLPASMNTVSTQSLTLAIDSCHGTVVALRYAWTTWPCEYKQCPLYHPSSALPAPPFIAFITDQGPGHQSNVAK
PME-1 inh: PME-1 inhibitors via competitive probe labeling, primary screen, biochemical, fluorescence polarization, FP-Rh probe, HTS; recombinant PME-1; inhibition, % at 5.9 µM; actives 0.53% (n = 320,000);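 active = inhibition above the campaign mean of all compounds plus 3 SD, cut at about 26% in these data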;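 also: competitive labeling of PME-1 active site by serine hydrolase directed probe; 0% = PME-1 with DMSO and 100% = wells lacking PME-1 enzyme; inhibitors block probe labeling so polarization falls and inhibition rises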
HTRA1 inhibitor: HTRA1 serine protease inhibitors, primary screen, biochemical, fluorescence polarization, HTS | Q92743 | recombinant HTRA1, FP-rhodamine activity-based probe | inhibition, % at 5.96 µM | actives 0.5% (n = 340,000); in the data active = inhibition above about 36%;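 also: 0% = enzyme with DMSO and 100% = wells lacking enzyme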
ABHD4 inh: ABHD4 inhibitors, primary screen, biochemical, fluorescence polarization, mouse; (Lyso)-N-acylphosphatidylethanolamine lipase (Mus musculus), Q8VD66; purified mABHD4, FP-Rh probe fluorescence polarization; AID 720543, 2013; inhibition, % at 8.92 µM; actives 0.54% (n = 370,000);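 active = inhibition exceeding the mean over every tested compound plus 3 SD, cut at about 30% in these data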;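 also: 0% = plate median of compound wells and 100% = S159A mutant with DMSO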
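Test system: mABHD4 protein; Read-out basis: % inhibition; Incubation: 45 min + 60 min at 25 °C; Repeats: single replicate; Technique: fluorescence polarization with parallel and perpendicular emission, 525/598 nm; Compound: 8.92 µM, single dose; Benchmarks: full inhibition S159A mutant plus DMSO, zero as sample-well median.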
TCR-CD3 inh: inhibitors of human TCR-CD3 interaction, primary screen, biochemical, fluorescence, TAMRA-labeled TCR probe; T-cell receptor (TCR); inhibition, % at 9.4 µM; actives 0.37% (n = 360,000); in the data active = inhibition above about 19%;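 also: recombinant mutant TCR 2C K166C tagged with TAMRA read by polarization; 0% = receptor in buffer alone and 100% = receptor with positive control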
Fam108B inh: mouse Fam108B serine hydrolase inhibitors, primary screen, counter-screen for RBBP9 inhibitor project, biochemical, fluorescence polarization | recombinant Fam108B, FP-Rh probe fluorescence polarization | inhibition, % at 9.51 µM | actives 0.33% (n = 300,000) | AID 1947, 2009;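 active = inhibition above the screen mean inhibition plus 3 SD, computed separately per campaign, cut at about 18% in these data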;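 also: inhibitors lower polarization as less probe binds the enzyme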
SIAE inh conf: human SIAE inhibitors, retest, confirmation, biochemical, fluorescence polarization, FP-Rh probe, triplicate. shares compounds with SIAE inh. SIAE FP-Rh activity-based probe. inhibition, % at 9.66 µM. actives 13% (n = 2,300);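 active = mean inhibition of the replicates above the hit cutoff set in the primary screen, cut at about 17% in these data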;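 also: 0% = SIAE with DMSO and probe and 100% = probe without SIAE; inhibitors lower polarization as more probe stays unbound to SIAE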
The depositor's hits bear a star; · = not tested or not shown.

SMILES | SIAE inh | PME-1 inh | HTRA1 inhibitor | ABHD4 inh | TCR-CD3 inh | Fam108B inh | SIAE inh conf
O=C(Nc1cc(C(F)(F)F)ccc1N1CCCC1)C1CC(=O)N(Cc2ccccc2)C1 (configuration not stated) | 4 | · | -3 | 0 | 6 | · | ·
COc1ccc(CNC(=O)COC(=O)C2CC2C)cc1OC (configuration not stated) | 24* | -3 | 15 | 5 | -2 | 0 | -2
CC(=O)Nc1ccc(NC(=O)c2ccccc2C)cc1 | 18* | 0 | 3 | -4 | 6 | 1 | 4
O=C(NNc1nc2ccccc2s1)Nc1ccc(Cl)c(Cl)c1 | 5 | -1 | -11 | 12 | -19 | -5 | ·
CC(Oc1cc2oc(=O)c3c(c2cc1Cl)CCC3)C(=O)N1C[C@H]2C[C@@H](C1)c1cccc(=O)n1C2 (some centres not stated) | 18* | 3 | -9 | 8 | 0 | 3 | 0
O=[N+]([O-])c1ccc(-c2nc3ccc([N+](=O)[O-])cc3[nH]2)cc1 | 18* | 3 | -4 | -10 | 6 | 4 | 7
CCc1nc(C)cn1S(=O)(=O)c1cc(C)c(OC)c(C)c1C | 37* | 5 | -1 | 4 | 5 | 0 | -2
O=C(O)c1cccc2c1C(=O)c1ccc(N3CCN(Cc4ccc5c(c4)OCO5)CC3)cc1S2(=O)=O | 2 | · | 3 | 5 | 0 | · | ·
CCCC(C)NC(=O)CSc1nc(-c2ccccc2)cn1N (configuration not stated) | 17* | 3 | 4 | -11 | 0 | -1 | 0
Cc1ccc(NC(=O)C2CCN(S(=O)(=O)c3ccc4[nH]c(=O)oc4c3)CC2)cc1F | -6 | -3 | -7 | 16 | 9 | -3 | ·
NNC(=O)CC1=NNC(=O)C1 | 19* | · | 4 | -1 | -4 | · | 0
COc1ccccc1OC(C)C(=O)N(Cc1ccco1)C1CCS(=O)(=O)C1 (configuration not stated) | · | -1 | 0 | · | · | -3 | ·
CN(C)c1ccc(C(=O)Nc2nnc(-c3ccc(Cl)cc3)o2)cc1 | 18* | 5 | 15 | -2 | 2 | -1 | 5
Cc1ccc(-n2[nH]c(C)c(C=Nc3ccc4[nH]c(=O)[nH]c4c3)c2=O)cc1 | 23* | 14 | 14 | 1 | -4 | 8 | 3
CN(c1ccc(NC(=O)Cc2cn(C)c3ccccc23)cc1)c1ccccn1 | 29* | · | · | 3 | -7 | · | 29*
O=C(NCC(=O)N1CCN(c2ncccn2)CC1)c1ccc(F)cc1 | 22* | 0 | 11 | 0 | -6 | · | -5
COc1ccc(NC(=S)Nc2ccc3nccnc3c2)cc1 | -1 | -9 | 5 | 7 | -5 | 2 | ·
CCCCNc1c(-c2ccc(OC)c(SC(C)CC)c2)nc2ccc(Cl)cn12 (configuration not stated) | -3 | · | 1 | 8 | -2 | · | ·
O=C(/C=C/c1ccco1)NC(=S)Nc1cccc([N+](=O)[O-])c1 | 23* | -4 | 7 | 21 | 3 | -4 | -16
COc1cc(/C=N/NC(=S)NC2CC3CC2C2C=CCC32)ccc1O (configuration not stated) | 23* | 24 | -4 | 10 | 5 | 2 | 15
COC(=O)[C@H](CC(C)C)N(CCc1cn(Cc2ccc(C)cc2)nn1)S(=O)(=O)c1ccc(F)cc1Br | 1 | · | · | -2 | · | · | ·
NS(=O)(=O)c1cccc(NC(=O)CSc2n[nH]c(-c3ccccc3Br)n2)c1 | -3 | · | -4 | -2 | -3 | · | ·
CC(=O)Nc1cc(N=Cc2ccc(O)cc2O)c(Cl)cc1Cl | · | 5 | -7 | · | · | 8 | ·
CN(CCOC(=O)c1cccs1)C1CN(Cc2cn(Cc3ccccc3Cl)nn2)S(=O)(=O)C1 (configuration not stated) | 3 | · | · | -8 | · | · | ·

Compound activity deposited in PubChem by The Scripps Research Institute Molecular Screening Center.
